Assay results published in ChEMBL document CHEMBL1148356, “Synthesis and biological evaluation of 3-heterocyclyl-7,8,9,10-tetrahydro-(7,10-ethano)-1,2,4-triazolo[3,4-a]phthalazines and analogues as subtype-selective inverse agonists for the GABA(A)alpha5 benzodiazepine binding site” (J Med Chem, 2004).

Columns and labels:
[1] = molecular target: T1, GABA-A receptor; alpha-5/beta-3/gamma-2 (Homo sapiens) (UniProt P18507+P28472+P31644); test: Percent change in electrophysiological response in Xenopus oocytes expressing Alpha-5-beta-3-gamma-2 GABA-A receptor; assay type: functional, cell-based; conditions: Oocyte
In short: (§1)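 Two-electrode voltage clamp on Xenopus oocytes injected with human GABA-A subunit cDNAs, 24-72 h expression, perfused with modified Barth's medium at pH 7.5, clamped between -40 and -70 mV. The GABA EC20 was titrated against a 3 mM GABA maximum. […] Result is % change of control current, mean ± SE of ≥4 oocytes.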

[2] = molecular target: GABA-A receptor; alpha-6/beta-3/gamma-2 (Homo sapiens, UniProt P18507+P28472+Q16445); test: Inhibition of [3H]Ro-151788 binding to human alpha-6-beta-3-gamma-2 GABA-A receptor expressed in L(tk-) cells; assay type: cell-based
[3] = molecular target: T2, GABA-A receptor; alpha-5/beta-3/gamma-2 (Homo sapiens, UniProt P18507+P28472+P31644); test: Binding affinity towards human alpha-5-beta-3-gamma-2 GABA-A receptor using [3H]Ro-151788 expressed in L(tk-) cells; assay type: cell-based
T2 sequence (P18507 whole entry): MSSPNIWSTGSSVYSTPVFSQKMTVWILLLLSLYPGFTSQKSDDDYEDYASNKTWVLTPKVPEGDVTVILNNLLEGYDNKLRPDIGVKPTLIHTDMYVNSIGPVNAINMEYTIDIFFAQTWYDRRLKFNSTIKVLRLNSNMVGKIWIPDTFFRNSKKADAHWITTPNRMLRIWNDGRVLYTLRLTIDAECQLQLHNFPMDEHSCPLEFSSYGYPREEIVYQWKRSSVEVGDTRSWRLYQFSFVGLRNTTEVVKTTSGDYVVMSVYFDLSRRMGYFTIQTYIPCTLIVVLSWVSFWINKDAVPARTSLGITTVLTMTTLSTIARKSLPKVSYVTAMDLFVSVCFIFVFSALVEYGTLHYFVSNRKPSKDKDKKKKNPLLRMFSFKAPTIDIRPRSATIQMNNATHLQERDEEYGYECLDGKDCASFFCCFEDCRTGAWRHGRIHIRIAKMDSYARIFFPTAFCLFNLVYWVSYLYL
T2 sequence (P28472 whole entry): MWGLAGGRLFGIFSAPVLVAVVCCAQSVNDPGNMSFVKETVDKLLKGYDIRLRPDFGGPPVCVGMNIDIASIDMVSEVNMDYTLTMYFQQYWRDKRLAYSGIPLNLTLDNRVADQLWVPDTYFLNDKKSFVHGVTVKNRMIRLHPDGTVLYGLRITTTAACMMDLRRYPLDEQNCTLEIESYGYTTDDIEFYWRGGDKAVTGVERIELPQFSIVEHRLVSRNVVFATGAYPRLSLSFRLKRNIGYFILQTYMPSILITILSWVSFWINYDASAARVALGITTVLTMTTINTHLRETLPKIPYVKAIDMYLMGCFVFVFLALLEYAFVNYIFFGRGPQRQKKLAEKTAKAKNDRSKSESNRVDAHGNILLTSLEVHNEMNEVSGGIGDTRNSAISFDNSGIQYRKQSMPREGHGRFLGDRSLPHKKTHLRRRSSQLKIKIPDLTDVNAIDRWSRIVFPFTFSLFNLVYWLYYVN
T2 sequence (P31644 whole entry): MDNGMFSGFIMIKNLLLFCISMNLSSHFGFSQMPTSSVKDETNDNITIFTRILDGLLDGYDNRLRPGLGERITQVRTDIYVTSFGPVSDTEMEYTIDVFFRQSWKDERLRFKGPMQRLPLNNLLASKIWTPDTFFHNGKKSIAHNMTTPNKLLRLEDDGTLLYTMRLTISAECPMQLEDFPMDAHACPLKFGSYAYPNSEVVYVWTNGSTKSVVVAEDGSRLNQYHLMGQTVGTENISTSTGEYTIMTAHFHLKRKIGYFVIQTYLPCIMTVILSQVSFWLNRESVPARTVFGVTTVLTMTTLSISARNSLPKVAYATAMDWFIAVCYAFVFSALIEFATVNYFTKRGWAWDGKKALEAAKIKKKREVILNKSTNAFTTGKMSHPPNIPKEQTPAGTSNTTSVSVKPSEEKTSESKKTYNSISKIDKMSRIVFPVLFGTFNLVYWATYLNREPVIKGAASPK

[4] = molecular target: GABA-A receptor; alpha-3/beta-3/gamma-2 (Homo sapiens) (UniProt P18507+P28472+P34903); test: Percent change in electrophysiological response in Xenopus oocytes expressing Alpha3-beta3-gamma2 GABA-A receptor; assay type: functional, cell-based; conditions: Oocyte; in short: as §1
[5] = molecular target: GABA A receptor alpha-4/beta-3/gamma-2 (Homo sapiens, UniProt P18507+P28472+P48169); test: Inhibition of [3H]-Ro-15-1788 binding to human alpha-4-beta-3-gamma-2 GABA-A receptor expressed in L(tk-) cells; assay type: cell-based
[6] = molecular target: T3, GABA-A receptor; alpha-2/beta-3/gamma-2 (Homo sapiens, UniProt P18507+P28472+P47869); test: Binding affinity towards human gamma-aminobutyric-acid A receptor alpha-2-beta-3-gamma-2 using [3H]Ro-151788 expressed in L(tk-) cells; assay type: cell-based
T3 sequence (P18507 whole entry): T2 sequence (P18507 whole entry)
T3 sequence (P28472 whole entry): T2 sequence (P28472 whole entry)
T3 sequence (P47869 whole entry): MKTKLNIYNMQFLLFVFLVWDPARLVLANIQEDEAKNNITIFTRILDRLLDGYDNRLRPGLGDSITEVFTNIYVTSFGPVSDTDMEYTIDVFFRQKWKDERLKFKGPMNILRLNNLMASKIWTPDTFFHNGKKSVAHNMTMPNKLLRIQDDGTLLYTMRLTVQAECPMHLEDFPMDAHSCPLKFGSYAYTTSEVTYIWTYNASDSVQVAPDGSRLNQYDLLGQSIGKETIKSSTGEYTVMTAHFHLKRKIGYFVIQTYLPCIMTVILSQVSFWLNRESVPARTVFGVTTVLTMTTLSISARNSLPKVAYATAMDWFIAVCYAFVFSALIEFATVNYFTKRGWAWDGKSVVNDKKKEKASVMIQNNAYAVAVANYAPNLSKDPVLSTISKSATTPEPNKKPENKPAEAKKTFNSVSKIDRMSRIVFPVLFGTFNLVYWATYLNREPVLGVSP

[7] = molecular target: T1, GABA-A receptor; alpha-5/beta-3/gamma-2 (Homo sapiens); test: Percent maximum change in electrophysiological response in Xenopus oocytes expressing alpha-5-beta-3-gamma-2 GABA-A receptor; assay type: functional, cell-based; conditions: Oocyte; in short: as §1
[8] = molecular target: GABA-A receptor; alpha-2/beta-3/gamma-2 (Homo sapiens) (UniProt P18507+P28472+P47869); test: Percent maximum change in electrophysiological response in Xenopus oocytes expressing alpha-2-beta-3-gamma-2 GABA-A receptor; assay type: functional, cell-based; conditions: Oocyte; in short: as §1
[9] = Oral bioavailability in rat; assay type: ADME, organism-based; conditions: in vivo
In short: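 Male SD rats with jugular cannulas were fasted overnight and dosed either by tail-vein IV bolus or orally (n = 3 per route). Serial jugular blood samples were taken up to 8 h. Plasma was frozen at −20 °C, protein-precipitated with acetonitrile containing internal standard, and quantified by LC-MS/MS.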

Chain of GABA-A receptor; alpha-6/beta-3/gamma-2 (Q16445 whole entry, one chain of several): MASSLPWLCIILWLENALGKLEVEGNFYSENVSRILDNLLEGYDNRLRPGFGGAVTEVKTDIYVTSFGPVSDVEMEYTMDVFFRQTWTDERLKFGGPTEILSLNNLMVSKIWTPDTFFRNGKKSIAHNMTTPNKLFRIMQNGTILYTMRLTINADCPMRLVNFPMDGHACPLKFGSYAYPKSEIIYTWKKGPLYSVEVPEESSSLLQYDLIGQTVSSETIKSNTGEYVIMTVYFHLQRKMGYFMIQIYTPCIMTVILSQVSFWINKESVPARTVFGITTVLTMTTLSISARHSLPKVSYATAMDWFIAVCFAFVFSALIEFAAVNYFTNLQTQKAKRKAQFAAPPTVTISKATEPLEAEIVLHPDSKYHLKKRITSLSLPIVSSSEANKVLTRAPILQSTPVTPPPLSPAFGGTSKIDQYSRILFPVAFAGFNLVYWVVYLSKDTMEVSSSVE
Chain of GABA A receptor alpha-4/beta-3/gamma-2 (P48169 whole entry, one chain of several): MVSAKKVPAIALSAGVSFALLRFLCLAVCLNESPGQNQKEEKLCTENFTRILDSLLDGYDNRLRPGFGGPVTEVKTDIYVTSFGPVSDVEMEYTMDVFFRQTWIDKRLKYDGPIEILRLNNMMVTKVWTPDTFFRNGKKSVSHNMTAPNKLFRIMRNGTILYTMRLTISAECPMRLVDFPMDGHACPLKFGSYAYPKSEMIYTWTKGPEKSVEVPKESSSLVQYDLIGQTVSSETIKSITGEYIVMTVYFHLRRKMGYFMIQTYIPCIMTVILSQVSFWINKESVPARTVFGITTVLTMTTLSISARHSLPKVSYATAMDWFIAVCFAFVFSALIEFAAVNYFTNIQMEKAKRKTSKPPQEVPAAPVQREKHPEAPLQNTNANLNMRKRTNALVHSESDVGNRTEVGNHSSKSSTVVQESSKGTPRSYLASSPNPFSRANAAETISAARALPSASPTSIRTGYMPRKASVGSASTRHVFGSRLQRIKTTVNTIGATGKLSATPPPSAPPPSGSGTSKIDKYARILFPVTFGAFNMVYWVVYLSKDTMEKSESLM

- Efficacy [1]: -46%
- Ki [2]: 4410 nM
- Ki [3]: 0.8 nM
- Efficacy [4]: -4%
- Ki [5]: 244 nM
- Ki [6]: 2.7 nM
- Efficacy [7]: -45%
- Efficacy [8]: -7%
- bioavailability [9]: 41%
Compound: Cc1cc(-c2nnc3c4ccccc4c(OCc4ccccn4)nn23)no1
